Entries after “also recorded” stand apart in the source; their conditions may differ.
Key:
[1] = system: inflammasomes in monocytes; conditions: crystals of uric acid; cited from earlier work
[2] = uric acid administration; ref Scott et al., 2002; cited from earlier work
[3] = Solubility in physiological buffers; type: physicochemical
[4] = EAE induced by adoptive transfer of Th17 lymphocytes, clinical signs; type: in vivo, mouse (C57BL/6J); conditions: 2 µg daily for 21 d beginning the day after adoptive transfer; groups of 10 mice
Procedure, shortened: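 Donor female C57BL/6J mice were immunised s.c. with MOG35-55 in CFA. On day 10, spleen and draining lymph node cells were restimulated for 3 d with 10 µg/ml MOG35-55 plus 10 ng/ml IL-23. Cells (15 × 10^6 per mouse) were given i.p. to 9-wk-old female recipients. PBS served as control. Mice were scored daily on a 0–5 scale, with atypical EAE scored separately.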

Amyloid fibril formation = type: physicochemical; conditions: physiological buffers; ThT staining; Fig. S1
Procedure, shortened: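 Hexapeptide (200 µg in 50 µl) was combined with 100 mM MES pH 7.4 and a 1 M solution at the appropriate pH, then incubated at 37°C. ThT (10 µM solution, pre-addition) was added. Fluorescence was read at 485 nm with excitation at 440 nm. Run in triplicate and repeated twice.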

[5] = ref Kurnellas et al., 2013; cited from earlier work
[6] = system: type 1 IFN (murine IFN-α4, 5, 12, and 13; consensus primers); test: Type 1 IFN induced in PBCs of healthy C57BL/6 mice; type: in vivo, mouse (C57BL/6); conditions: compared with peptides that readily form fibrils

## O=c1[nH]c(=O)c2[nH]c(=O)[nH]c2[nH]1 [uric acid]
[1]
  endocytosis and inflammasome induction: endocytosed and induce inflammasomes with subsequent secretion of IL-1β by monocytes
[2]
  therapeutic effect in EAE: therapeutic benefit

## Ac-VQIVYK-NH2 [Tau 623–628]
[3]
  solubility in physiological buffers: limited solubility in physiological buffers

## SSTNVG [Amylin 28–33]
[4]
  clinical signs of Th17-induced EAE, 2 µg: therapeutic in Th17-induced EAE
Amyloid fibril formation
  amyloid fibril formation in vitro: do not readily form fibrils in physiological buffers; also recorded: did not form detectable amounts of fibrils in vitro
[5]
  therapeutic effect of polar, nonionizable peptides in active EAE: therapeutic
[6]
  type 1 IFN production (summary): stimulated significantly less type 1 IFN production

From PMC4144739 (The Journal of Experimental Medicine, 2014)
